Assay results reported in paper PMC4767637 (Journal of molecular biology, 2016).
Residue numbers refer to the chain shown, from its start. In names and notes the source's numbering stands.

B1: pSTAT3: Tyr-705-phosphorylated STAT3 (protein)
chain: GQANHPTAAVVTEKQQMLEQHLQDVRKRVQDLEQKMKVVENLQDDFDFNYKTLKSQGDMQDLNGNNQSVTRQKMQQLEQMLTALDQMRRSIVSELAGLLSAMEYVQKTLTDEELADWKRRQQIACIGGPPNICLDRLENWITSLAESQLQTRQQIKKLEELQQKVSYKGDPIVQHRPMLEERIVELFRNLMKSAFVVERQPCMPMHPDRPLVIKTGVQFTTKVRLLVKFPELNYQLKIKVCIDKDSGDVAALRGSRKFNILGTNTKVMNMEESNNGSLSAEFKHLTLREQRCGNGGRANCDASLIVTEELHLITFETEVYHQGLKIDLETHSLPVVVISNICQMPNAWASILWYNMLTNNPKNVNFFTKPPIGTWDQVAEVLSWQFSSTTKRGLSIEQLTTLAEKLLGPGVNYSGCQITWAKFCKENMAGKGFSFWVWLDNIIDLVKKYILALWNEGYIMGFISKERERAILSTKPPGTFLLRFSESSKEGGVTFTWVEKDISGKTQIQSVEPYTKQQLNNMSFAEIIMGYKIMDATNILVSPLVYLYPDIPKEEAFGKYCRPESQEHPEADPGSAAPYLKTKFI
modifications: phosphotyrosine at 705; left off: His6, C-terminal, state not stated
B2: I568F: HIES associated STAT3 mutation in the LD (protein)
chain: B1 chain with I442F
modifications: left off: His6, C-terminal, state not stated

What was measured:
[1] = tested on: pSTAT3 homodimer; experiment: NMR CSP of pSTAT3 dimer versus uSTAT3; format: binding, human; conditions: 2D 13C-1H HMQC, 25 °C
[2] = tested on: pSTAT3 homodimer; experiment: van't Hoff analysis of pSTAT3 monomer-dimer equilibrium by HMQC; format: binding, human; conditions: 25-45 °C, 700 MHz
Outline: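 His-tagged pSTAT3 (127-711), co-expressed with tyrosine kinase in E. coli TKB1, deuterated with Ile Cδ1 methyl 13CH3 labeling, in deuterated 10 mM MES pH 5.5, 2 mM TCEP, 0.03% sodium azide, 100% D2O. 2D 1H-13C HMQC at 700 MHz at 25, 30, 32, 34, 36, 38, 40 and 45 °C. Keq is the population ratio of exchanging species (a) and (b); ΔH0 and ΔS0 come from a linear fit of ln(Keq) vs 1/T.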

[3] = tested on: pSTAT3; experiment: 13C SQ-CPMG relaxation dispersion; set-up: species or system human; conditions: 35 °C, 600 and 700 MHz, ~170 μM pSTAT3
[4] = tested on: I568F STAT3; experiment: NMR CSP of I568F STAT3 relative to WT; set-up: species or system human; conditions: 2D 13C-1H HMQC Ile spectra

| Molecule | CSPs of pSTAT3 dimer [1] | ΔS° of monomer-dimer equilibrium (I568 and I654) ([2]; residues I568 (LD) and I654 (SH2)) [cal/mol•K] | ΔS° of monomer-dimer equilibrium (I653 and I711) ([2]; residues I653 and I711) [cal/mol•K] | change in Rex of I568, pSTAT3 dimer versus pY904-bound uSTAT3 [3] | CSP of I568F mutant relative to WT [4] |
| --- | --- | --- | --- | --- | --- |
| B1 | Additional CSPs unique to pSTAT3 were observed at I653 and I711 | 47.0 ± 3.7 | 42.2 ± 1.6 | Larger increases in the Rex of I568 were observed for the dimeric pSTAT3 than for pY904-bound uSTAT3 | – |
| B2 | – | – | – | – | significant CSP relative to WT protein in all structured domains of STAT3, from the CCD to SH2 |
